Test results taken from ChEMBL document CHEMBL1122536, “Novel pyrimidine and 1,3,5-triazine hypolipidemic agents” (J Med Chem, 1984).

Tests used:
Rattus norvegicus [1] = assay: Hyperlipidemic activity was assessed by measuring cholesterol in Sprague-Dawley male rats at 50 mg/kg; type: functional
Procedure, shortened: (§1)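 Sprague-Dawley rats were fed the hyperlipidemic Nath's diet for 15 days and dosed orally at 50 or 200 mg/kg, or at 6.25, 12.5 and 25 mg/kg on a diet with 0.5% cholesterol and cholic acid. After an 18-h fast they were killed on day 16, 24 h after the last dose. Serum total cholesterol and triglycerides were assayed, and liver weight was expressed per 100 g bodyweight. Groups were compared with Nath's-diet controls by Student's t test.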

Rattus norvegicus [2] = assay: Hypolipidemic activity was assessed by measuring cholesterol in Sprague-Dawley male rats at 50 mg/kg; type: functional
Procedure, shortened: (§2)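 Male Sprague-Dawley rats (185-g mean bodyweight) on a normal diet were dosed orally for 4 consecutive days at 50 mg/kg or 200 mg/kg. They were fasted 18 h, and blood was drawn from the abdominal aorta 24 h after the last dose. Serum total cholesterol, triglycerides (mg/100 mL) and lipoprotein α-cholesterol (% of total cholesterol) were measured. Groups of 10–40 rats were compared with controls by Student's t test.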

Rattus norvegicus [3] = assay: Hypolipidemic activity was assessed by measuring alpha-cholesterol in Sprague-Dawley male rats at 50 mg/kg; type: functional; settings: dose 50 mg/kg; procedure, shortened: as §2
[4] = Evaluated for the dose that causes 50 % lethality in Sprague-Dawley male rats; type: ADME, organism-based; settings: rat, in vivo
Rattus norvegicus [5] = assay: Hyperlipidemic activity was assessed by measuring liver weight in Sprague-Dawley male rats at 50 mg/kg; type: functional; procedure, shortened: as §1
Rattus norvegicus [6] = assay: Hypolipidemic activity was assessed by measuring liver weight in Sprague-Dawley male rats at 50 mg/kg; type: functional; settings: dose 20 mg/kg; in the assay text read “F 344 rats at 20 mg/kg” for “Sprague-Dawley male rats at 50 mg/kg”
Rattus norvegicus [7] = assay: Hypolipidemic activity was assessed by measuring triglycerides in Sprague-Dawley male rats at 50 mg/kg; type: functional; procedure, shortened: as §2
Rattus norvegicus [8] = assay: Hyperlipidemic activity was assessed by measuring triglycerides in Sprague-Dawley male rats at 50 mg/kg; type: functional; procedure, shortened: as §1
Rattus norvegicus [9] = assay: Hypolipidemic activity was assessed by measuring body weight in F 344 rats at 20 mg/kg
Rattus norvegicus [10] = assay: Hypolipidemic activity was assessed in Variation of the liver enzyme catalase was expressed as units per mg of protein in F 344 rats at 20 mg/kg
Rattus norvegicus [11] = assay: Hypolipidemic activity was assessed by measuring cholesterol in Sprague-Dawley male rats at 200 mg/kg; type: functional; procedure, shortened: as §2
Rattus norvegicus [12] = assay: Hypolipidemic activity was assessed by measuring alpha-cholesterol in Sprague-Dawley male rats at 200 mg/kg; type: functional; procedure, shortened: as §2
[13] = Compound was evaluated for the dose that causes […] in Sprague-Dawley male rats; type: ADME, organism-based; settings: rat, in vivo
Rattus norvegicus [14] = assay: Hypolipidemic activity was assessed by measuring triglycerides in Sprague-Dawley male rats at 200 mg/kg; type: functional; procedure, shortened: as §2
Rattus norvegicus [15] = assay: Hyperlipidemic activity was assessed by measuring cholesterol in Sprague-Dawley male rats at 12.5 mg/kg; type: functional; procedure, shortened: as §1
Rattus norvegicus [16] = assay: Hyperlipidemic activity was assessed by measuring cholesterol in Sprague-Dawley male rats at 25 mg/kg; type: functional; procedure, shortened: as §1
Rattus norvegicus [17] = assay: Hyperlipidemic activity was assessed by measuring cholesterol in Sprague-Dawley male rats at 6.25 mg/kg; type: functional; procedure, shortened: as §1
Rattus norvegicus [18] = assay: Hyperlipidemic activity was assessed by measuring liver weight in Sprague-Dawley male rats at 12.5 mg/kg; type: functional; procedure, shortened: as §1
Rattus norvegicus [19] = assay: Hyperlipidemic activity was assessed by measuring liver weight in Sprague-Dawley male rats at 25 mg/kg; type: functional; procedure, shortened: as §1
Rattus norvegicus [20] = assay: Hyperlipidemic activity was assessed by measuring liver weight in Sprague-Dawley male rats at 6.25 mg/kg; type: functional; procedure, shortened: as §1
Rattus norvegicus [21] = assay: Hyperlipidemic activity was assessed by measuring triglycerides in Sprague-Dawley male rats at 12.50 mg/kg; type: functional; settings: dose 12.5 mg/kg; procedure, shortened: as §1
Rattus norvegicus [22] = assay: Hyperlipidemic activity was assessed by measuring triglycerides in Sprague-Dawley male rats at 25 mg/kg; type: functional; procedure, shortened: as §1
Rattus norvegicus [23] = assay: Hyperlipidemic activity was assessed by measuring triglycerides in Sprague-Dawley male rats at 6.25 mg/kg; type: functional; procedure, shortened: as §1
Rattus norvegicus [24] = assay: Hypolipidemic activity was assessed inVariation of the enoyl-CoA oxide (umol/min mg) in F 344 rats at 20 mg/kg.
Rattus norvegicus [25] = assay: Hyperlipidemic activity was assessed in variation of palmitoyl-CoA oxide (umol/min mg) in F 344 rats at 20 mg/kg.
Rattus norvegicus [26] = assay: Hypolipidemic activity was assessed in Variation of the liver enzyme catalase was expressed as units per mg of protein in F 344 rats at 20 mg/kg; remark: listed apart in the source
Rattus norvegicus [27] = assay: Hypolipidemic activity was assessed in Variation of the carnitine acetyl transferase was expressed as units per mg of protein in F 344 rats at 20 mg/kg

| Structure (SMILES) | Cholesterol (Rattus norvegicus [2]) [mg 100ml-1] | Alpha-cholesterol (Rattus norvegicus [3]) [%] | LD50 [4] [mg/kg] | Triglycerides (Rattus norvegicus [7]) [mg/100 mL] | Cholesterol (Rattus norvegicus [11]) [mg 100ml-1] | Alpha-cholesterol (Rattus norvegicus [12]) [%] | LD50 [13] [mg/kg] | Triglycerides (Rattus norvegicus [14]) [mg/100 mL] | also measured |
| --- | --- | --- | --- | --- | --- | --- | --- | --- | --- |
| CCOc1cc(Nc2cccc(C)c2C)nc(SCC(=O)NCCO)n1 | <65.7 | 76.6 | 2500 | < 64.3 |  |  |  |  | Cholesterol (Rattus norvegicus [1]): <479.8 mg 100ml-1; Liver weight (Rattus norvegicus [5]): 6.85 g 100g-1; Liver weight (Rattus norvegicus [6]): 5.9 g (100g of body weight)-1; Triglycerides (Rattus norvegicus [8]): <206.6 mg 100ml-1; Body weight (Rattus norvegicus [9]): 192 g; Catalase (Rattus norvegicus [10]): 67.5 U/mg protein |
| CN(C)c1nc(N)nc(Cl)n1 |  |  |  |  | <105.6 | 85.4 | < 2000 | < 78.2 |  |
| Cc1cccc(N(C)c2cc(Cl)nc(SCC(=O)O)n2)c1C | 63.5 | 78.6 | 1010 | < 46.9 |  |  |  |  |  |
| CN(C)c1nc(N)cc(Cl)n1 |  |  |  |  | 71.4 | <87.4 | < 2500 | < 89.9 |  |
| CCCCCCCCSc1nc(Cl)cc(Nc2cccc(C)c2C)n1 | 63.2 | 67.7 |  | 96.5 |  |  |  |  |  |
| CSc1nc(Cl)cc(Nc2cccc(C)c2C)n1 | <54.2 | 72.3 | 1250 | 106 |  |  |  |  |  |
| Cc1cccc(Oc2cc(Cl)nc(N(C)C)n2)c1C |  |  |  |  | 76.7 | 72.6 | < 2000 | 102 |  |
| Cc1cccc(Nc2nc(Cl)nc(N(C)C)n2)c1C |  |  |  |  | 80.8 | 78.6 | < 2000 | < 91.4 |  |
| Cc1cccc(Oc2cc(Cl)nc(OCC(=O)O)n2)c1C | 67.1 | 74 | 1210 | 91.1 |  |  |  |  |  |
| Cc1cccc(N(C)c2cc(Cl)nc(NCC(=O)O)n2)c1C | <68.4 | 77 | 995 | < 50 |  |  |  |  |  |
| Cc1cccc(Nc2nc(Cl)nc(OCC(=O)O)n2)c1C |  |  |  |  | 72 | <82.1 | 1180 | < 65.5 |  |
| Cc1cccc(Nc2cc(Cl)nc(NCC(=O)O)n2)c1C [ARONIXIL] | <63.6 | 76.7 | 1020 | < 71.6 |  |  |  |  | Cholesterol (Rattus norvegicus [15]): 264.2 mg 100ml-1; Cholesterol (Rattus norvegicus [16]): <215.4 mg 100ml-1; Cholesterol (Rattus norvegicus [17]): 257.4 mg 100ml-1; Liver weight (Rattus norvegicus [18]): 5.14 g 100g-1; Liver weight (Rattus norvegicus [19]): 5.31 g 100g-1; Liver weight (Rattus norvegicus [20]): 4.82 g 100g-1; Liver weight (Rattus norvegicus [6]): 4.2 g (100g of body weight)-1; Triglycerides (Rattus norvegicus [21]): 263.8 mg 100ml-1; Triglycerides (Rattus norvegicus [22]): 312.1 mg 100ml-1; Triglycerides (Rattus norvegicus [23]): <205.2 mg 100ml-1; Body weight (Rattus norvegicus [9]): 266 g; Enoyl-CoA hydratase (Rattus norvegicus [24]): 3.7 uM min-1 (mg of protein)-1; Palmitoyl-CoA oxid (Rattus norvegicus [25]): 0.056 µM/min/mg; Liver catalase (Rattus norvegicus [26]): 61 mg of protein; Carnitine acetyl transferase (Rattus norvegicus [27]): 11 U/mg protein |
